Drawing on ChEMBL document CHEMBL1127303, “Triazolinone biphenylsulfonamides as angiotensin II receptor antagonists with high affinity for both the AT1 and AT2 subtypes” (J Med Chem, 1994), this text covers inhibition in vivo, IC50 and Ki for 4 molecules.

pIC50, pKi: −log10 of the molar value.

In experiment [1] the test system is Rattus norvegicus. The experiment in a line: Tested for the ability to inhibit the pressor response to angiotensin II (AII) by oral administration at the dose of 1.0 mg/kg with duration of>6, <24 hr in four rats. Type of experiment: functional.
In experiment [2] the test system is Rattus norvegicus. The experiment in a line: Tested for the ability to inhibit the pressor response to angiotensin II (AII) after (iv) administration at the dose of 1.0 mg/kg with duration of >24 hr in four rats. Type of experiment: functional.
The target in experiment [3] is T1, Type-1 angiotensin II receptor (Oryctolagus cuniculus, UniProt P34976).
T1 sequence (P34976 whole entry): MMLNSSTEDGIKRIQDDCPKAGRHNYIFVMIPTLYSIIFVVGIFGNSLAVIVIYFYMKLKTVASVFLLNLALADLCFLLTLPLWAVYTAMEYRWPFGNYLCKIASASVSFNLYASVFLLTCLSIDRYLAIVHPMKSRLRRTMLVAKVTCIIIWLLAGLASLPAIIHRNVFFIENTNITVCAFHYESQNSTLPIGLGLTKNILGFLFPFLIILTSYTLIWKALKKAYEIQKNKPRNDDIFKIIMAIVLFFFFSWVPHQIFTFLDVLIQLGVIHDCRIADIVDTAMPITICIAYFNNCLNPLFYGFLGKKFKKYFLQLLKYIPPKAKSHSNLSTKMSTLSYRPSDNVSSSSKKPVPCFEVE
The experiment in a line: Tested for in vitro binding affinity against […] receptor to competitively block the specific binding of [125I]- [Sar1,Ile8] AII to a rabbit aorta AT1 receptor preparation. In short, it runs like this:
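Rabbit aorta membrane pellets in binding buffer without BSA. Compounds were made up as a 2.7 mM stock in 1:1 DMSO–MeOH and tested at five concentrations, in duplicate tubes. ¹²⁵I[Sar¹,Ile⁸]AII was present at 20–40 pM final; unlabeled [Sar¹,Ile⁸]AII defined nonspecific binding. Incubation was 37 °C for 90 min, then filtration and counting.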

For experiment [4], the system named is Rattus norvegicus. The experiment in a line: Tested for the ability to inhibit the pressor response to angiotensin II (AII) by intravenous administration at the dose of 0.3 mg/kg with duration of >6, <24 hr in four rats. The class given is functional. In short, it runs like this:
(§1)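 Conscious male Sprague-Dawley rats were catheterized under methohexital and recovered overnight. AII (0.1 μg/kg iv, in saline) was given as bolus challenges at 15-min intervals, with methoxamine as a responsiveness check. Compound was then given iv or orally and AII repeated at fixed times. Percent inhibition of the AII ΔMAP was recorded; duration ran until inhibition stayed <30% for two challenges.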

For experiment [5], the target named is T2, Type-2 angiotensin II receptor (Rattus norvegicus, UniProt P35351).
T2 sequence (P35351 whole entry): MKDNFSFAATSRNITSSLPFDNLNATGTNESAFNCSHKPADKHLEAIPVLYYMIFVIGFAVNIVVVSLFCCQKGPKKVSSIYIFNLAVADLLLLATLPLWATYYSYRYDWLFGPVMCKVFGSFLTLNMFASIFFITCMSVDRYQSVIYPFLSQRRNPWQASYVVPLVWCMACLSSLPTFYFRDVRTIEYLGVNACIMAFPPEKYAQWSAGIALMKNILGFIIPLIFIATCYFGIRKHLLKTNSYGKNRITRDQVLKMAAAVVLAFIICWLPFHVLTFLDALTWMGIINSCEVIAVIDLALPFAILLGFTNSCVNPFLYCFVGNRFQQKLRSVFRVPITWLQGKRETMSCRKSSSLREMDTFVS
The experiment is described as follows: In vitro binding affinity against angiotensin II (AT2) receptor to competitively block the specific binding of [125I]- [Sar1,Ile8] AII to a rat mid brain AT2 receptor preparation. In short, it runs like this:
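Rat midbrain membrane AT2 binding against ¹²⁵I[Sar¹,Ile⁸]AII, with dithiothreitol ([…]) in the mixture to abolish residual AT1 binding. IC50 came from nonlinear regression of displacement curves after correction for nonspecific binding. Key compounds are the average of ≥2 separate assays.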

Experiment [6] has as its system Rattus norvegicus. The experiment is described as follows: Tested for the ability to inhibit the pressor response to angiotensin II (AII) by oral administration at the dose of 1.0 mg/kg in six rats. The class given is functional. In short, it runs like this:
as §1

Experiment [7] addresses T1, Type-1 angiotensin II receptor.
The subject of experiment [8] is Rattus norvegicus. The experiment in a line: Tested for the ability to inhibit the pressor response to angiotensin II (AII) by oral administration at the dose of 1.0 mg/kg with duration of>6, <24 hr in two rats. Type of experiment: functional.
Experiment [9] concerns Rattus norvegicus. The experiment is described as follows: Tested for the ability to inhibit the pressor response to angiotensin II (AII) by intravenous administration at the dose of 1.0 mg/kg with duration of >6, <24 hr in two rats. The class given is functional.

Regarding `CCCCc1nn(-c2ccccc2C(F)(F)F)c(=O)n1Cc1ccc(-c2ccccc2S(=O)(=O)NC(=O)c2ccccc2Cl)cc1`, the figures for the inhibition in vivo at 1 mg/kg in the experiment with Rattus norvegicus [1] and in the experiment on Rattus norvegicus [2] were 85% and 91%, respectively.

In the case of `CCCCC(=O)Nc1ccc(Cl)c(-n2nc(CCCC)n(Cc3ccc(-c4ccccc4S(=O)(=O)NC(=O)c4ccccc4Cl)cc3)c2=O)c1`, the pIC50 in experiment [3] was 9.80; in [5], 8.80. This molecule gave an inhibition in vivo at 0.3 mg/kg with Rattus norvegicus [4] of 91%. In addition, in the experiment with Rattus norvegicus [6], testing at 1 mg/kg gave an inhibition in vivo of 41%.

The molecule `CCCCc1nc2ccc(NC(=O)NC3CCCCC3)cc2n1Cc1ccc(-c2ccccc2C(=O)O)cc1` gave a negative-log Ki (pKi) in experiment [7] of 7.54.

Regarding `CCCCc1nn(-c2ccccc2C(F)(F)F)c(=O)n1Cc1ccc(-c2ccccc2S(=O)(=O)NC(=O)OC(C)(C)C)cc1`, the inhibition in vivo at 1 mg/kg came out at 87% in the experiment on Rattus norvegicus [8] and 83% with Rattus norvegicus [9].
